Assay results published in ChEMBL document CHEMBL1123124, “New antihistaminic N-heterocyclic 4-piperidinamines. 2. Synthesis and antihistaminic activity of 1-[(4-fluorophenyl)methyl]-N-(4-piperidinyl)-1H-benzimidazol-2-a mines” (1985).

What was measured:
Rattus norvegicus [1] = assay: In vivo antihistaminic activity using compound 48/80 induced lethality test after 1 hr of subcutaneous administration in rat; format: functional; settings: sc
How it was run: (§1)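 Protection was survival for 4 h after challenge. ED50 with confidence limits was calculated by Finney from five rats per dose and at least three doses of a geometric series (0.0025–40 mg/kg). Estimated ED50 used at least two rats per dose.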

Rattus norvegicus [2] = assay: In vivo antihistaminic activity using compound 48/80 induced lethality test in rat after 2 hr of oral administration; format: functional; how it was run: as §1

Row | Structure (SMILES) | ED50 (Rattus norvegicus [1]) | ED50 (Rattus norvegicus [2])
1 | COc1ccc(C(=O)OCCN2CCC(Nc3nc4ccccc4n3Cc3ccc(F)cc3)CC2)cc1.Cl | 0.31 mg/kg | 0.63 mg/kg
2 | CN(C)CCN1CCC(Nc2nc3ccccc3n2Cc2ccc(F)cc2)CC1 | 0.63 mg/kg | 
3 | COc1ccc(S(=O)(=O)CCCN2CCC(Nc3nc4ccccc4n3Cc3ccc(F)cc3)CC2)cc1 | 0.31 mg/kg | 2.5 mg/kg
4 | Fc1ccc(Cn2c(NC3CCN(C4CCCCC4)CC3)nc3ccccc32)cc1 | 0.31 mg/kg | > 2.5 mg/kg
5 | CCNC(=O)COc1ccc(CCN2CCC(Nc3nc4ccccc4n3Cc3ccc(F)cc3)CC2)cc1 | 1.25 mg/kg | 2.5 mg/kg
6 | Cl.N#CC1(c2ccccc2)CCC(N2CCC(Nc3nc4ccccc4n3Cc3ccc(F)cc3)CC2)CC1 (centres undefined) | > 2.5 mg/kg | 
7 | Cl.Cn1nnn(CCN2CCC(Nc3nc4ccccc4n3Cc3ccc(F)cc3)CC2)c1=O | 0.31 mg/kg | > 2.5 mg/kg
8 | CCCCNC(=O)Oc1ccc(CCN2CCC(Nc3nc4ccccc4n3Cc3ccc(F)cc3)CC2)cc1 | 2.5 mg/kg | 
9 | COc1ccc(C(=O)Oc2ccc(CCN3CCC(Nc4nc5ccccc5n4Cc4ccc(F)cc4)CC3)cc2)cc1 | 0.63 mg/kg | 0.16 mg/kg
10 | Fc1ccc(Cn2c(NC3CCN(CCc4ccccn4)CC3)nc3ccccc32)cc1 | 0.16 mg/kg | 0.63 mg/kg
11 | COc1ccc(SCCCN2CCC(Nc3nc4ccccc4n3Cc3ccc(F)cc3)CC2)cc1 | 2.5 mg/kg | 
12 | Nc1ccc(CCN2CCC(Nc3nc4ccccc4n3Cc3ccc(F)cc3)CC2)cc1 | 0.31 mg/kg | 0.63 mg/kg
13 | COc1ccc(C(=O)N(CCN2CCC(Nc3nc4ccccc4n3Cc3ccc(F)cc3)CC2)C(=O)c2ccc(OC)cc2)cc1.Cl | > 2.5 mg/kg | 
14 | CS(=O)(=O)c1ccc(CCN2CCC(Nc3nc4ccccc4n3Cc3ccc(F)cc3)CC2)cc1 | 1.25 mg/kg | > 2.5 mg/kg
15 | COc1ccccc1OCC(O)CN1CCC(Nc2nc3ccccc3n2Cc2ccc(F)cc2)CC1 (centres undefined) | 1.25 mg/kg | 0.63 mg/kg
16 | Fc1ccc(Cn2c(NC3CCN(CCN(Cc4ccccc4)Cc4ccccc4)CC3)nc3ccccc32)cc1 | > 2.5 mg/kg | 
17 | COc1ccc(CCN2CCC(Nc3nc4ccccc4n3Cc3ccc(F)cc3)CC2)c(OC)c1.Cl | 0.31 mg/kg | 0.31 mg/kg
18 | Fc1ccc(Cn2c(NC3CCN(C/C=C/c4ccccc4)CC3)nc3ccccc32)cc1 | 1.25 mg/kg | > 2.5 mg/kg

Row | Structure (SMILES) | ED50 (Rattus norvegicus [1]) | ED50 (Rattus norvegicus [2])
19 | CNC(=O)NCCN1CCC(Nc2nc3ccccc3n2Cc2ccc(F)cc2)CC1 | 0.02 mg/kg | > 2.5 mg/kg
20 | COc1ccc(OC)c(CCN2CCC(Nc3nc4ccccc4n3Cc3ccc(F)cc3)CC2)c1 | 0.63 mg/kg | 0.63 mg/kg
21 | COc1ccc(OCC(O)CN2CCC(Nc3nc4ccccc4n3Cc3ccc(F)cc3)CC2)cc1 (centres undefined) | 1.25 mg/kg | 2.5 mg/kg
22 | Fc1ccc(Cn2c(NC3CCN(CCc4cccs4)CC3)nc3ccccc32)cc1 | 0.16 mg/kg | 0.63 mg/kg
23 | OC(CN1CCC(Nc2nc3ccccc3n2Cc2ccc(F)cc2)CC1)c1ccccc1 (centres undefined) | 0.63 mg/kg | > 2.5 mg/kg
24 | CC(CN1CCC(Nc2nc3ccccc3n2Cc2ccc(F)cc2)CC1)c1ccccc1 (centres undefined) | 0.63 mg/kg | 2.5 mg/kg
25 | Fc1ccc(Cn2c(NC3CCN(CCCOc4ccccc4)CC3)nc3ccccc32)cc1 | 1.25 mg/kg | 0.31 mg/kg
26 | COc1ccccc1CCN1CCC(Nc2nc3ccccc3n2Cc2ccc(F)cc2)CC1 | 1.25 mg/kg | 0.63 mg/kg
27 | Cl.Oc1cccc(CCN2CCC(Nc3nc4ccccc4n3Cc3ccc(F)cc3)CC2)c1 | 0.16 mg/kg | 0.31 mg/kg
28 | Fc1ccc(Cn2c(NC3CCN(CCc4ccc(OCc5ccccc5)cc4)CC3)nc3ccccc32)cc1 | 2.5 mg/kg | 
29 | Fc1ccc(Cn2c(NC3CCN(CCCCOc4ccccc4)CC3)nc3ccccc32)cc1 | 0.63 mg/kg | 0.63 mg/kg
30 | Fc1ccc(Cn2c(NC3CCN(CCc4ccncc4)CC3)nc3ccccc32)cc1 | 0.31 mg/kg | 1.25 mg/kg
31 | N#CCN1CCC(Nc2nc3ccccc3n2Cc2ccc(F)cc2)CC1 | 0.16 mg/kg | 2.5 mg/kg
32 | Cl.NCCN1CCC(Nc2nc3ccccc3n2Cc2ccc(F)cc2)CC1 | 1.25 mg/kg | > 2.5 mg/kg
33 | Cc1ccc2nc(NC3CCN(CCc4ccccc4)CC3)n(Cc3ccc(F)cc3)c2c1 | > 2.5 mg/kg | 
34 | COc1cc(CCN2CCC(Nc3nc4ccccc4n3Cc3ccc(F)cc3)CC2)cc(OC)c1OC.Cl | 1.25 mg/kg | 0.63 mg/kg
35 | Cl.Fc1ccc(CCN2CCC(Nc3nc4ccccc4n3Cc3ccc(F)cc3)CC2)cc1 | 0.31 mg/kg | > 2.5 mg/kg
36 | CC(c1ccccc1)N1CCC(Nc2nc3ccccc3n2Cc2ccc(F)cc2)CC1 (centres undefined) | 0.31 mg/kg | 2.5 mg/kg
